Columns and labels:
[1] = test system: K. aerogenes (6915), VIM-2; assay: Imipenem MIC, broth microdilution, clinical isolate; assay type: cell-based; conditions: MMTZ at constant 100 mg/L
In short: (§1)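 Clinical Enterobacterales isolates producing MBLs. Carbapenem MIC was determined for the carbapenem alone and in the presence of test compound, and the shift in MIC was assessed. Imipenem was the carbapenem for most strains. Morganellaceae strains were tested with meropenem instead, because of their intrinsic reduced susceptibility to imipenem.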

IMP-1 = IMP-1 (Serratia marcescens, UniProt P52699); assay: Imipenem hydrolysis by purified IMP-1, competitive inhibition model; assay type: biochemical
L929 = assay: Cytotoxicity, MTT assay; assay type: cell-based, mouse; conditions: 260, 355 and 530 μM, 24 hs
NDM-1 = NDM-1 (Klebsiella pneumoniae, UniProt C7C422); assay: Imipenem hydrolysis by purified NDM-1, competitive inhibition model; assay type: biochemical; conditions: for Fold more active against NDM-1 than its enantiomer / Fold more potent NDM-1 inhibitor than L-BTZ-1: ratio of Ki values
E. coli (8.68), NDM-1 = assay: Imipenem MIC, broth microdilution, clinical isolate; assay type: cell-based; conditions: for MIC of imipenem (IMI) + MMTZ: E. coli (8.68), NDM-1, MMTZ at constant 100 mg/L
In short: as §1

[2] = test system: K. pneumoniae (1.37), NDM; assay: as above; assay type: cell-based; conditions: MMTZ at constant 100 mg/L
In short: as §1

VERO = assay: Cytotoxicity, MTT assay; assay type: cell-based, African green monkey; conditions: 260, 355 and 530 μM, 24 hs
[3] = biological target: E. coli cells expressing NDM-1 (Klebsiella pneumoniae, UniProt C7C422); assay type: cell-based
VIM-2 = VIM-2 (Escherichia coli, UniProt Q5U7L7); assay: Imipenem hydrolysis by purified VIM-2, competitive inhibition model; assay type: biochemical
HEK293 = assay: Cytotoxicity, MTT assay; assay type: cell-based, human; conditions: 260, 355 and 530 μM, 24 hs
[4] = test system: Enterobacter spp. (42713), IMP; assay: Imipenem MIC, broth microdilution, clinical isolate; assay type: cell-based; conditions: for MIC of imipenem (IMI) + MMTZ: Enterobacter spp. (42713), IMP, MMTZ at constant 100 mg/L
In short: as §1

[5] = test system: K. pneumoniae (5639), VIM-24; assay: as above; assay type: cell-based; conditions: MMTZ at constant 100 mg/L
In short: as §1

[6] = test system: K. pneumoniae (6907), VIM-2; assay: as above; assay type: cell-based; conditions: MMTZ at constant 100 mg/L
In short: as §1

[7] = test system: K. pneumoniae (LC 82), IMP-13; assay: as above; assay type: cell-based; conditions: MMTZ at constant 100 mg/L
In short: as §1

[8] = test system: clinical isolates producing MBLs; assay: Antimicrobial susceptibility testing, statements on the whole panel; assay type: cell-based; conditions: MMTZ at constant 100 mg/L, Enterobacterales clinical isolates
In short: as §1

[9] = Chemical stability in PBS; assay type: physicochemical; conditions: PBS pH 7.2, 27 °C
[10] = test system: P. mirabilis (UNC KPC 170), IMP; assay: Carbapenem; assay type: cell-based; conditions: tested using meropenem (footnote a)
In short: as §1

IMP-1, sequence (P52699 19-246, looked up, species assumed): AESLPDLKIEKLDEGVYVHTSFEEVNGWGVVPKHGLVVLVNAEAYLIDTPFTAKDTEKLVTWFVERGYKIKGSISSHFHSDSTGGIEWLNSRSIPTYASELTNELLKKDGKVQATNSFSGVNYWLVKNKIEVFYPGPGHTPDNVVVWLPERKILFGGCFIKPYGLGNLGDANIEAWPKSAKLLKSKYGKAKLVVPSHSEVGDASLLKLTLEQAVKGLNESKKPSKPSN
E. coli cells expressing NDM-1, sequence (C7C422 29-270, looked up): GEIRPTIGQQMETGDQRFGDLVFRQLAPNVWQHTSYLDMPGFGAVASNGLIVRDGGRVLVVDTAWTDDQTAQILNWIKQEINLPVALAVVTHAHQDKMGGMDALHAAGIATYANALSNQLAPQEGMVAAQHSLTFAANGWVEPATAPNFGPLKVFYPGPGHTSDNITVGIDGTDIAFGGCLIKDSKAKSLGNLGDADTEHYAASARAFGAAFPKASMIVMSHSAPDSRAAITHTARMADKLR
NDM-1, sequence (C7C422 29-270, looked up, species assumed): as the sequence (C7C422 29-270, looked up) above

| Compound | MIC of imipenem (IMI) + MMTZ [1] | Ki (IMP-1) | Ki (NDM-1) | MIC of imipenem (IMI) + MMTZ (E. coli (8.68), NDM-1) | MIC of imipenem (IMI) + MMTZ [2] | IC50 [3] | Ki (VIM-2) | MIC of imipenem (IMI) + MMTZ [4] | MIC of imipenem (IMI) + MMTZ [5] | MIC of imipenem (IMI) + MMTZ [6] | other results |
| --- | --- | --- | --- | --- | --- | --- | --- | --- | --- | --- | --- |
| CCOC(=O)[C@@]1(CS)N[C@@H](C(=O)O)CS1 [D-anti-1a, (2R,4S)-2-(ethoxycarbonyl)-2-(mercaptomethyl)thiazolidine-4-carboxylic acid] | 2 µg/mL | 1300 ± 100 nM | 2500 ± 500 nM | 16 µg/mL | 8 µg/mL | 64000 ± 5000 nM | 390 ± 40 nM | 8 µg/mL | 4 µg/mL | 2 µg/mL | Cytotoxicity (cell viability) (L929): induced a decline in cell viability percentages in almost all conditions; Cytotoxicity (cell viability) (VERO): induced a decline in cell viability percentages in almost all conditions; Cytotoxicity (cell viability) (HEK293): induced a decline in cell viability percentages in almost all conditions |
| CCOC(=O)[C@@]1(CS)N[C@H](C(=O)O)C(C)(C)S1 [L-syn-1b, (2R,4R)-2-(Ethoxycarbonyl)-2-(mercaptomethyl)-5,5-dimethylthiazolidine-4-carboxylic acid] | 4 µg/mL | 6000 ± 600 nM | 8000 ± 1000 nM | 32 µg/mL |  | 230000 ± 30000 nM | 3600 ± 400 nM | 16 µg/mL | 8 µg/mL | 4 µg/mL | MIC of imipenem (IMI) + MMTZ [7]: 1 µg/mL |
| CCOC(=O)[C@]1(CS)N[C@H](C(=O)O)C(C)(C)S1 [L-anti-1b, (2S,4R)-2-(Ethoxycarbonyl)-2-(mercaptomethyl)-5,5-dimethylthiazolidine-4-carboxylic acid] | 2 µg/mL | 460 ± 50 nM | 440 ± 60 nM | 16 µg/mL | 8 µg/mL | 160000 ± 10000 nM | 750 ± 90 nM | 8 µg/mL | 4 µg/mL | 1 µg/mL | Fold more active against NDM-1 than its enantiomer (NDM-1): 7 fold; Fold more potent NDM-1 inhibitor than L-BTZ-1 (NDM-1): 12 fold |
| CCOC(=O)[C@@]1(CS)N[C@@H](C(=O)O)C(C)(C)S1 [D-anti-1b, (2R,4S)-2-(Ethoxycarbonyl)-2-(mercaptomethyl)-5,5-dimethylthiazolidine-4-carboxylic acid] | 2 µg/mL | 930 ± 80 nM | 3100 ± 300 nM | 16 µg/mL | 8 µg/mL | 210000 ± 10000 nM | 900 ± 100 nM | 8 µg/mL | 1 µg/mL | 1 µg/mL | Reduction in MIC values of imipenem [8]: up to 16 fold; Degradation in PBS by LCMS ([9]; 6 h): did not hydrolyse to penicillamine and the main degradation product was the disulphide derivative; Intact MMTZ remaining ([9]; after 6 hours): 88% |
| C[C@@H](O)[C@H]1C(=O)N2C(C(=O)O)=C(SCCN=CN)C[C@H]12 [IMI, imipenem, reference compound] |  |  |  |  |  |  |  |  |  |  | MIC (E. coli (8.68), NDM-1; Escherichia coli, read-out: MIC of imipenem (IMI) alone): 64 µg/mL; MIC ([4]; Enterobacter, read-out: MIC of imipenem (IMI) alone): 16 µg/mL; MIC of carbapenem alone (column IMI) [10]: 16 µg/mL |
| CCOC(=O)[C@]1(CS)N[C@@H](C(=O)O)C(C)(C)S1 [D-syn-1b, (2S,4S)-2-(Ethoxycarbonyl)-2-(mercaptomethyl)-5,5-dimethylthiazolidine-4-carboxylic acid] | 4 µg/mL | 2000 ± 200 nM |  | 32 µg/mL | 8 µg/mL |  | 1900 ± 100 nM | 8 µg/mL | 8 µg/mL | 4 µg/mL | Fold more active against NDM-1 than its enantiomer (NDM-1): 13 fold; Fold more potent NDM-1 inhibitor than L-BTZ-1 (NDM-1): 12 fold |
| CCOC(=O)[C@]1(CS)N[C@H](C(=O)O)CS1 [L-anti-1a, (2S,4R)-2-(ethoxycarbonyl)-2-(mercaptomethyl)thiazolidine-4-carboxylic acid] | 4 µg/mL | 1000 ± 200 nM | 5200 ± 700 nM |  | 8 µg/mL | 54000 ± 4000 nM | 380 ± 50 nM | 16 µg/mL | 8 µg/mL | 2 µg/mL | MIC of imipenem (IMI) + MMTZ [7]: 0.5 µg/mL; Cytotoxicity (cell viability) (HEK293): more selectively toxic towards the HEK293 cell line |
